Laboratory results from ChEMBL document CHEMBL1157157, “N-Aroyl-3,5-bis(benzylidene)-4-piperidones: a novel class of antimycobacterial agents” (Bioorg Med Chem, 2008).
Values after ≈ are worked out from the molar mass of the structure shown. Active and inactive are the calls of the source. The rule behind the calls is not given here.

How the values were obtained:
[1] = Lipophilicity, log P of the compound; assay type: physicochemical; settings: octanol/water
Summary of the method: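 log P calculated with ACD algorithm and database statistics; not measured experimentally.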

Mus musculus [2] = experiment: Neurotoxicity in mouse at 100 mg/kg after 4 hrs; assay type: toxicity, organism-based; design: dose 100 mg/kg; settings: in vivo
Summary of the method: (§1)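 Mice dosed intraperitoneally at 30, 100 and 300 mg/kg; 1a and 1b given as hydrochloride salts. Observed 0.5 and 4 h after dosing. Value is number of animals showing neurological deficit over number dosed. Deaths also recorded.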

[3] = tested on: Mycobacterium tuberculosis; experiment: Antimycobacterial activity against Mycobacterium tuberculosis H37Rv by broth microdilution assay; assay type: functional
Summary of the method: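 M. tuberculosis H37Rv (ATCC 27294) grown in BACTEC 12B medium, broth microdilution. MIC taken as the lowest concentration giving a 90% reduction in fluorescence relative to controls. Rifampin served as reference drug.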

[4] = tested on: Mycobacterium tuberculosis; experiment: Antimycobacterial activity against Mycobacterium tuberculosis H37Rv at 6.25 ug/ml by broth microdilution assay; assay type: functional
Summary of the method: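 Single-concentration screen at 6.25 µg/mL against M. tuberculosis H37Rv (ATCC 27294), broth microdilution in BACTEC 12B medium. Read-out is % growth inhibition versus controls. At least 90% inhibition counted as active.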

Mus musculus [5] = experiment: Neurotoxicity in mouse at 300 mg/kg after 4 hrs; assay type: toxicity, organism-based; design: dose 300 mg/kg; settings: in vivo; summary of the method: as §1
Mus musculus [6] = experiment: Neurotoxicity in mouse at 100 mg/kg after 0.5 hrs; assay type: toxicity, organism-based; design: dose 100 mg/kg; settings: in vivo; summary of the method: as §1
Mus musculus [7] = experiment: Neurotoxicity in mouse at 300 mg/kg after 0.5 hrs; assay type: toxicity, organism-based; design: dose 300 mg/kg; settings: in vivo; summary of the method: as §1
Liver [8] = experiment: Stimulation of respiration in rat liver mitochondria assessed as effect on swelling at 100 uM; assay type: functional
Summary of the method: (§2)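 Rat liver mitochondria isolated by differential centrifugation (respiratory control ratio 5–7). Swelling of fresh mitochondria followed at 30 °C in 125 mM sucrose, 65 mM KCl, 10 mM Hepes, 5 mM potassium phosphate, 1 mM MgCl2, pH 7.2, with 5 mM succinate. Compounds tested at 5, 10 and 100 μM; DMSO solvent control.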

Liver [9] = experiment: Stimulation of respiration in rat liver mitochondria assessed as effect on swelling at 10 uM; assay type: functional; summary of the method: as §2
Liver [10] = experiment: Stimulation of respiration in rat liver mitochondria assessed as effect on swelling at 5 uM; assay type: functional; summary of the method: as §2
[11] = tested on: Mycobacterium tuberculosis; experiment: Antimycobacterial activity against Mycobacterium tuberculosis H37Rv at 12.5 ug/ml by broth microdilution assay; assay type: functional
Summary of the method: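 Primary screen against M. tuberculosis H37Rv (ATCC 27294) at a single concentration of 12.5 µg/mL in BACTEC 12B medium by broth microdilution. Growth inhibition expressed as % relative to controls. Hydrochloride salt used where applicable.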

Rattus norvegicus [12] = experiment: Neurotoxicity in rat at 30 mg/kg, po after 0.5 hrs; assay type: toxicity, organism-based; design: dose 30 mg/kg, route oral; settings: in vivo
Summary of the method: (§3)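 Rats dosed orally at 30 or 50 mg/kg and examined for neurotoxicity 0.25, 0.5, 1, 2 and 4 h after dosing. Four animals per group, with three rats at one 0.5 h time point.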

Rattus norvegicus [13] = experiment: Neurotoxicity in rat at 30 mg/kg, po after 0.25 hrs; assay type: toxicity, organism-based; design: dose 30 mg/kg, route oral; settings: in vivo; summary of the method: as §3
Rattus norvegicus [14] = experiment: Neurotoxicity in rat at 50 mg/kg, po after 1 hr; assay type: toxicity, organism-based; design: dose 50 mg/kg, route oral; settings: in vivo; summary of the method: as §3
Rattus norvegicus [15] = experiment: Neurotoxicity in rat at 30 mg/kg, po after 4 hrs; assay type: toxicity, organism-based; design: dose 30 mg/kg, route oral; settings: in vivo; summary of the method: as §3
Rattus norvegicus [16] = experiment: Neurotoxicity in rat at 30 mg/kg, po after 2 hrs; assay type: toxicity, organism-based; design: dose 30 mg/kg, route oral; settings: in vivo; summary of the method: as §3

Row | Structure (SMILES) | logP ([1]; read-out: logP) | Activity (Mus musculus [2]) | MIC [3] [µg/mL] | inhibition at 6.25 µg/mL [4] [%] | Activity (Mus musculus [5]) | Activity (Mus musculus [6]) | Activity (Mus musculus [7]) | logP [1] | also measured
1 | Cc1ccc(/C=C2\CN(C(=O)c3ccc(OCCN4CCOCC4)cc3)C/C(=C\c3ccc(C)cc3)C2=O)cc1.Cl | 6.3 | Non-toxic | 0.78 | 100 | Non-toxic | Non-toxic | Non-toxic |  | 
2 | CC[N+](C)(CC)CCOc1ccc(C(=O)N2C/C(=C\c3ccccc3)C(=O)/C(=C/c3ccccc3)C2)cc1.[I-] | 2.2 | Toxic |  | 0 | Toxic | Toxic | Toxic |  | 
3 | CCN(CC)CCOc1ccc(C(=O)N2C/C(=C\c3ccc(Cl)cc3)C(=O)/C(=C/c3ccc(Cl)cc3)C2)cc1.Cl |  | Non-toxic |  | 37 | Non-toxic | Non-toxic | Non-toxic | 8 | 
4 | O=C1/C(=C/c2ccc([N+](=O)[O-])cc2)CNC/C1=C\c1ccc([N+](=O)[O-])cc1 |  | Non-toxic | 0.2 (≈ 0.547 µM) |  | Non-toxic | Non-toxic | Non-toxic | 5.3 | Activity (Liver [8]): inactive; Activity (Liver [9]): inactive; Activity (Liver [10]): inactive; inhibition at 12.5 µg/mL [11]: 100%
5 | Cl.O=C1/C(=C/c2ccccc2)CNC/C1=C\c1ccccc1 |  | Non-toxic | 3.13 |  | Non-toxic | Non-toxic | Non-toxic | 5.7 | inhibition at 12.5 µg/mL [11]: 99%
6 | Cc1ccc(/C=C2\CNC/C(=C\c3ccc(C)cc3)C2=O)cc1 |  | Non-toxic |  | 0 | Non-toxic | Non-toxic | Non-toxic | 6.6 | 
7 | Cl.O=C1/C(=C/c2ccc([N+](=O)[O-])cc2)CN(C(=O)c2ccc(OCCN3CCOCC3)cc2)C/C1=C\c1ccc([N+](=O)[O-])cc1 | 5 | Non-toxic | 6.25 | 100 | Non-toxic | Non-toxic |  |  | 
8 | Cl.O=C1/C(=C/c2ccccc2)CN(C(=O)c2ccc(OCCN3CCCCC3)cc2)C/C1=C\c1ccccc1 |  |  | 6.25 | 100 |  |  |  | 7.1 | 
9 | CN(C)CCOc1ccc(C(=O)N2C/C(=C\c3ccc([N+](=O)[O-])cc3)C(=O)/C(=C/c3ccc([N+](=O)[O-])cc3)C2)cc1.Cl | 5.5 | Non-toxic |  | 27 |  | Non-toxic |  |  | Activity (Rattus norvegicus [12]): Non-toxic
10 | CO[C@H]1/C=C/O[C@@]2(C)Oc3c(C)c(O)c4c(O)c(c(/C=N/N5CCN(C)CC5)c(O)c4c3C2=O)NC(=O)/C(C)=C\C=C\[C@H](C)[C@H](O)[C@@H](C)[C@@H](O)[C@@H](C)[C@H](OC(C)=O)[C@@H]1C [RIFAMPIN] |  |  | 0.07 (≈ 0.0851 µM) |  |  |  |  |  | 
11 | CCN(CC)CCOc1ccc(C(=O)N2C/C(=C\c3ccc(C)cc3)C(=O)/C(=C/c3ccc(C)cc3)C2)cc1.Cl |  | Non-toxic | 3.13 | 100 | Non-toxic | Non-toxic | Non-toxic | 7.9 | 
12 | CN(C)CCOc1ccc(C(=O)N2C/C(=C\c3ccccc3)C(=O)/C(=C/c3ccccc3)C2)cc1.Cl |  | Non-toxic | 1.56 | 98 | Non-toxic | Non-toxic | Non-toxic | 5.9 | Activity (Liver [8]): inactive; Activity (Liver [9]): inactive; Activity (Liver [10]): inactive; Activity (Rattus norvegicus [13]): Non-toxic
13 | CCN(CC)CCOc1ccc(C(=O)N2C/C(=C\c3ccccc3)C(=O)/C(=C/c3ccccc3)C2)cc1.Cl |  | Non-toxic |  | 99 | Non-toxic |  |  | 7 | Activity (Rattus norvegicus [14]): Non-toxic
14 | CC[N+](C)(CC)CCOc1ccc(C(=O)N2C/C(=C\c3ccc(Cl)cc3)C(=O)/C(=C/c3ccc(Cl)cc3)C2)cc1.[I-] | 3.2 | Non-toxic |  | 23 | Non-toxic | Non-toxic | Non-toxic |  | 
15 | Cc1ccc(/C=C2\CN(C(=O)c3ccc(OCCN4CCCCC4)cc3)C/C(=C\c3ccc(C)cc3)C2=O)cc1.Cl |  | Non-toxic | 3.13 | 100 | Non-toxic |  | Non-toxic | 8 | 
16 | COc1ccc(C(=O)N2C/C(=C\c3ccc(Cl)cc3)C(=O)/C(=C/c3ccc(Cl)cc3)C2)cc1 | 6 | Non-toxic |  | 47 | Non-toxic |  | Non-toxic |  | 
17 | CC[N+](C)(CC)CCOc1ccc(C(=O)N2C/C(=C\c3ccc([N+](=O)[O-])cc3)C(=O)/C(=C/c3ccc([N+](=O)[O-])cc3)C2)cc1.[I-] | 1.8 |  |  | 0 | Toxic |  | Toxic |  | Activity (Rattus norvegicus [15]): Non-toxic
18 | CC[N+](C)(CC)CCOc1ccc(C(=O)N2C/C(=C\c3ccc(C)cc3)C(=O)/C(=C/c3ccc(C)cc3)C2)cc1.[I-] | 3.1 | Non-toxic |  | 81 | Toxic | Non-toxic |  |  | 
19 | CN(C)CCOc1ccc(C(=O)N2C/C(=C\c3ccc(Cl)cc3)C(=O)/C(=C/c3ccc(Cl)cc3)C2)cc1.Cl |  | Non-toxic | 1.56 | 100 | Non-toxic | Non-toxic | Non-toxic | 7 | 
20 | Cl.O=C1/C(=C/c2ccc([N+](=O)[O-])cc2)CN(C(=O)c2ccc(OCCN3CCCCC3)cc2)C/C1=C\c1ccc([N+](=O)[O-])cc1 |  | Non-toxic | 3.13 | 100 |  |  |  | 6.6 | 
21 | Cl.O=C1/C(=C/c2ccccc2)CN(C(=O)c2ccc(OCCN3CCOCC3)cc2)C/C1=C\c1ccccc1 | 5.4 | Non-toxic | 6.25 | 100 | Non-toxic | Non-toxic |  |  | 
22 | Cc1ccc(/C=C2\CN(C(=O)c3ccc(OCCN(C)C)cc3)C/C(=C\c3ccc(C)cc3)C2=O)cc1.Cl |  | Non-toxic | 3.13 | 100 | Non-toxic |  | Non-toxic | 6.8 | 
23 | CCN(CC)CCOc1ccc(C(=O)N2C/C(=C\c3ccc([N+](=O)[O-])cc3)C(=O)/C(=C/c3ccc([N+](=O)[O-])cc3)C2)cc1.Cl |  |  |  | 34 |  |  |  | 6.5 | 
24 | Cl.O=C1/C(=C/c2ccc(Cl)cc2)CN(C(=O)c2ccc(OCCN3CCOCC3)cc2)C/C1=C\c1ccc(Cl)cc1 | 6.4 | Non-toxic |  | 0 | Non-toxic | Non-toxic | Non-toxic |  | Activity (Rattus norvegicus [16]): Non-toxic
25 | CCN(CC)CCOc1ccc(C(=O)O)cc1.Cl | 2.9 | Non-toxic |  | 12 | Non-toxic | Non-toxic | Non-toxic |  | 
26 | Cl.O=C1/C(=C/c2ccc(Cl)cc2)CN(C(=O)c2ccc(OCCN3CCCCC3)cc2)C/C1=C\c1ccc(Cl)cc1 |  |  |  | 86 |  |  |  | 8.1 | 
27 | Cl.O=C1/C(=C/c2ccc(Cl)cc2)CNC/C1=C\c1ccc(Cl)cc1 |  | Non-toxic | 6.25 |  | Non-toxic | Non-toxic | Non-toxic | 6.8 | inhibition at 12.5 µg/mL [11]: 99%
28 | O=C1/C(=C/c2ccccc2)CN(C(=O)c2ccccc2)C/C1=C\c1ccccc1 | 5.5 |  |  | 0 |  |  |  |  | 
